Source: ChEMBL document CHEMBL2384915, “Design, synthesis and biological evaluation of novel 3,4,5-trisubstituted aminothiophenes as inhibitors of p53-MDM2 interaction. Part 2” (Bioorg Med Chem, 2013)

Assays:
A549 [1] = experiment: Cytotoxicity against human A549 cells expressing wild type p53 after 72 hrs by SRB assay; type: functional, cell-based; settings: A549, 72 h
In short: (§1)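 Seeded cells cultured overnight, then exposed to serial compound concentrations for 72 h. Fixed with 10% (w/v) TCA at 4 °C for 1 h, stained 30 min with 0.4% SRB in 1% acetic acid, washed with 1% acetic acid, and bound dye extracted with unbuffered Tris base. Absorbance read at 515 nm; inhibition computed versus untreated controls. IC50 derived by Logit method, mean of at least two independent tests.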

PC-3 = experiment: Cytotoxicity against human p53 deficient PC3 cells after 72 hrs by SRB assay; type: functional, cell-based; settings: PC-3, 72 h; in short: as §1
[2] = target: Tumour suppressor p53/oncoprotein Mdm2 (Homo sapiens, UniProt Q00987); experiment: (§2) Inhibition of p53/MDM2 (1 to 118) (unknown origin) interaction after 1 hr by fluorescence polarization assay; type: protein assay
Sequence of Tumour suppressor p53/oncoprotein Mdm2 (Homo sapiens, UniProt Q00987) (P04637 whole entry): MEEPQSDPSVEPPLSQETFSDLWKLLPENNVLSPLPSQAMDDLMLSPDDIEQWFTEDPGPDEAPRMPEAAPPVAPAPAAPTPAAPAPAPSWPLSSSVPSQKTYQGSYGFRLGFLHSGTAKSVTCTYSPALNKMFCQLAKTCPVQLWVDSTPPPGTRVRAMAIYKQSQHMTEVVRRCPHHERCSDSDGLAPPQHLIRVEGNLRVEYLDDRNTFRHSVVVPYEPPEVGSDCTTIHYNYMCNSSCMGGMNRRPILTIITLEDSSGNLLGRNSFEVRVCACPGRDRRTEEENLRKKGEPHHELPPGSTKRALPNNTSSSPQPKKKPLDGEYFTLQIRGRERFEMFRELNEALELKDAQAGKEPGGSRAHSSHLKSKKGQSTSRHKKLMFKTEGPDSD
Sequence of Tumour suppressor p53/oncoprotein Mdm2 (Homo sapiens, UniProt Q00987) (Q00987 whole entry): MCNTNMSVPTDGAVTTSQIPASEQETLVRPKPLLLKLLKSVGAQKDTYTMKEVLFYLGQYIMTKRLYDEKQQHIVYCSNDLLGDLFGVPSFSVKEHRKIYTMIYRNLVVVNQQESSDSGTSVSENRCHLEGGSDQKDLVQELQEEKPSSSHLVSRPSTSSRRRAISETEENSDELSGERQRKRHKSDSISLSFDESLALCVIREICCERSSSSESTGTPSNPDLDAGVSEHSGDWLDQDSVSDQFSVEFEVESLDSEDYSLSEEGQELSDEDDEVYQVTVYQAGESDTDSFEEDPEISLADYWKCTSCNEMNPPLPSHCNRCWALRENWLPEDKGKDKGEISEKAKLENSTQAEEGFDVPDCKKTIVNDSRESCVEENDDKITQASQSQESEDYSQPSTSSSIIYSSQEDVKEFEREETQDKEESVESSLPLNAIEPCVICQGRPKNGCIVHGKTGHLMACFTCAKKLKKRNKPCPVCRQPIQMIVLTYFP

A549 [3] = experiment: Selectivity ratio of IC50 for human p53 deficient PC3 cells to IC50 for human A549 cells expressing wild type p53; type: functional
[4] = target: Tumour suppressor p53/oncoprotein Mdm2 (Homo sapiens, UniProt P04637+Q00987); experiment: as §2; type: protein assay
Sequence of Tumour suppressor p53/oncoprotein Mdm2 (Homo sapiens, UniProt P04637+Q00987) (P04637 whole entry): as the sequence (P04637 whole entry) above
Sequence of Tumour suppressor p53/oncoprotein Mdm2 (Homo sapiens, UniProt P04637+Q00987) (Q00987 whole entry): as the sequence (Q00987 whole entry) above

In the case of `Nc1sc(-c2ccc(Br)cc2)c(-c2ccc(Cl)cc2)c1C(=O)NCc1ccccc1`, the IC50 (A549 [1]) is reported as 18.7 µM, the IC50 (PC-3) is reported as over 50 µM and the Ki [2] is reported as 0.76 µM.

For `CC(C)(C)NC(=S)c1c(N)sc(-c2ccc(Cl)cc2)c1-c1ccc(Cl)cc1`, the IC50 (A549 [1]) was over 50 µM, the IC50 (PC-3) was 34 µM and the Ki [2] was 0.58 µM.

With `Nc1sc(-c2ccc(F)cc2)c(-c2ccc(Cl)cc2)c1C(=O)N1CCOCC1` the IC50 (A549 [1]) was 12.7 µM, the IC50 (PC-3) was 25.1 µM and the Ki [2] was 0.22 µM.

For `COC(=O)c1c(N)sc(-c2ccc(Cl)cc2)c1-c1ccc(Cl)cc1`, the IC50 (A549 [1]) was 5.04 µM and the IC50 (PC-3) was 2.78 µM.

`O=C1CC(c2ccco2)c2c(sc(-c3ccc(Cl)cc3)c2-c2ccc(Cl)cc2)N1` (stereo unspecified) gave an IC50 (A549 [1]) of 25.4 µM and an IC50 (PC-3) of over 50 µM.

`Nc1sc(-c2ccc(Br)cc2)c(-c2ccc(Cl)cc2)c1C(=O)NC1CC1` showed an IC50 (A549 [1]) of over 50 µM, an IC50 (PC-3) of 37.3 µM and a Ki [2] of 2.18 µM.

With `Nc1sc(-c2ccc(Cl)cc2)c(-c2ccc(Cl)cc2)c1C(=O)NC1CC1` the IC50 (A549 [1]) was 1.95 µM and the IC50 (PC-3) was 3.68 µM.

With `CCOC(=O)c1c(N)[nH]c(-c2ccc(Cl)cc2)c1-c1ccc(Cl)cc1` the IC50 (A549 [1]) was 2.53 µM, the IC50 (PC-3) was 16.1 µM and the Ki [2] was 1.24 µM. For the same molecule, the “Ratio IC50” value (A549 [3]) was over 5.

Molecule `Nc1sc(-c2ccc(Cl)cc2)c(-c2ccc(Cl)cc2)c1C(=S)NC1CC1` has an IC50 (A549 [1]) of 8.28 µM, an IC50 (PC-3) of 22.1 µM and a Ki [2] of 0.086 µM.

`Nc1sc(-c2ccccc2)c(-c2ccc(Cl)cc2)c1C(=O)N1CCCC1` was tested, and the IC50 (A549 [1]) was 5.8 µM, the IC50 (PC-3) was 22.2 µM and the Ki [2] was 1.96 µM.

For `Nc1sc(-c2ccc([N+](=O)[O-])cc2)c(-c2ccc(Cl)cc2)c1C(=O)N1CCCC1`, the IC50 (A549 [1]) was 10.7 µM, the IC50 (PC-3) was 42.6 µM and the Ki [4] was “Not Active”.

`Nc1sc(-c2ccccc2)c(-c2ccc(Cl)cc2)c1C(=O)NCc1ccccc1` was tested, and the IC50 (A549 [1]) was 8.51 µM, the IC50 (PC-3) was 22.8 µM and the Ki [2] was 1.14 µM.

With `Nc1sc(-c2ccccc2)c(-c2ccc(Cl)cc2)c1C(=O)NC1CC1` the IC50 (A549 [1]) was 4.3 µM, the IC50 (PC-3) was 17.1 µM and the Ki [2] was 0.63 µM.

`Nc1sc(-c2ccc(Br)cc2)c(-c2ccc(Cl)cc2)c1C(=O)N1CCOCC1` was tested, and the IC50 (A549 [1]) was 7.49 µM, the IC50 (PC-3) was over 50 µM and the Ki [2] was 1.48 µM. For the same molecule, the “Ratio IC50” value (A549 [3]) was over 5.

In the case of `Nc1sc(-c2ccc([N+](=O)[O-])cc2)c(-c2ccc(Cl)cc2)c1C(=O)N1CCOCC1`, the IC50 (A549 [1]) is reported as 16.7 µM, the IC50 (PC-3) is reported as over 50 µM and the Ki [4] is reported as “Not Active”.

`Nc1sc(-c2ccc(Cl)cc2)c(-c2ccc(Cl)cc2)c1C(=S)NC1CCCC1` gave an IC50 (A549 [1]) of 22.1 µM, an IC50 (PC-3) of 29 µM and a Ki [2] of 0.17 µM.

`COc1ccc(C2=N[C@@H](c3ccc(Cl)cc3)[C@@H](c3ccc(Cl)cc3)N2C(=O)N2CCNC(=O)C2)c(OC(C)C)c1` [NUTLIN-3] was tested, and the IC50 (A549 [1]) was 4.62 µM and the IC50 (PC-3) was 20 µM.

In the case of `Nc1sc(-c2ccc(Cl)cc2)c(-c2ccc(Cl)cc2)c1C(=O)NC1CCCCC1`, the IC50 (A549 [1]) is reported as 2.41 µM and the IC50 (PC-3) is reported as 7.3 µM.

In the case of `Nc1sc(-c2ccc([N+](=O)[O-])cc2)c(-c2ccc(Cl)cc2)c1C(=O)NC1CCCCC1`, the IC50 (A549 [1]) is reported as 15 µM, the IC50 (PC-3) is reported as 25.9 µM and the Ki [4] is reported as “Not Active”.

For `Nc1[nH]c(-c2ccc(Cl)cc2)c(-c2ccc(Cl)cc2)c1C(=O)NC1CC1`, the IC50 (A549 [1]) was 4.62 µM, the IC50 (PC-3) was 19.3 µM and the Ki [2] was 0.53 µM.

In the case of `Clc1ccc(-c2sc3ncnc(N4CCOCC4)c3c2-c2ccc(Cl)cc2)cc1`, the IC50 (A549 [1]) is reported as over 50 µM and the IC50 (PC-3) is reported as over 50 µM.

`O=C1CC(c2ccccc2)c2c(sc(-c3ccc(Cl)cc3)c2-c2ccc(Cl)cc2)N1` (stereo unspecified) was tested, and the IC50 (A549 [1]) was 17.2 µM and the IC50 (PC-3) was over 50 µM.

`Clc1ccc(-c2sc3ncnc(NC4CCCCC4)c3c2-c2ccc(Cl)cc2)cc1` gave an IC50 (A549 [1]) of over 50 µM and an IC50 (PC-3) of over 50 µM.

`Clc1ccc(-c2sc3ncnc(N4CCCCC4)c3c2-c2ccc(Cl)cc2)cc1` was tested, and the IC50 (A549 [1]) was over 50 µM and the IC50 (PC-3) was over 50 µM.

`Nc1sc(-c2ccc(Cl)cc2)c(-c2ccc(Cl)cc2)c1C(=O)N1CCCC1` was tested, and the IC50 (A549 [1]) was 0.89 µM and the IC50 (PC-3) was 6.22 µM.

`Nc1sc(-c2ccc(Br)cc2)c(-c2ccc(Cl)cc2)c1C(=O)NC1CCCCC1` showed an IC50 (A549 [1]) of 9.59 µM, an IC50 (PC-3) of 28.4 µM and a Ki [2] of 1.06 µM.

Molecule `Nc1sc(-c2ccc(F)cc2)c(-c2ccc(Cl)cc2)c1C(=O)N1CCCC1` has an IC50 (A549 [1]) of 18.8 µM, an IC50 (PC-3) of 20.4 µM and a Ki [2] of 1.22 µM.

In the case of `Nc1sc(-c2ccc(F)cc2)c(-c2ccc(Cl)cc2)c1C(=O)NC1CC1`, the IC50 (A549 [1]) is reported as 3 µM, the IC50 (PC-3) is reported as 27.9 µM and the Ki [2] is reported as 0.34 µM. For the same molecule, the “Ratio IC50” value (A549 [3]) was over 5.

Work on `Nc1sc(-c2ccc(F)cc2)c(-c2ccc(Cl)cc2)c1C(=O)NCc1ccccc1` yielded an IC50 (A549 [1]) of 9.95 µM, an IC50 (PC-3) of 25.8 µM and a Ki [2] of 0.6 µM.

`Clc1ccc(-c2sc3ncnc(NC4CC4)c3c2-c2ccc(Cl)cc2)cc1` gave an IC50 (A549 [1]) of 42.8 µM and an IC50 (PC-3) of over 50 µM.

Molecule `Nc1sc(-c2ccccc2)c(-c2ccc(Cl)cc2)c1C(=O)N1CCOCC1` has an IC50 (A549 [1]) of 14.2 µM, an IC50 (PC-3) of 29.3 µM and a Ki [2] of 0.28 µM.

`Nc1sc(-c2ccc([N+](=O)[O-])cc2)c(-c2ccc(Cl)cc2)c1C(=O)NC1CC1` was tested, and the Ki [4] was “Not Active”.

Molecule `Nc1sc(-c2ccc(Cl)cc2)c(-c2ccc(Cl)cc2)c1C(=S)NC1CCCCC1` has an IC50 (A549 [1]) of 7.41 µM, an IC50 (PC-3) of 27.7 µM and a Ki [2] of 0.32 µM.

In the case of `Nc1sc(-c2ccc([N+](=O)[O-])cc2)c(-c2ccc(Cl)cc2)c1C(=O)N1CCCCC1`, the Ki [4] is reported as “Not Active”.

`O=C1CC(c2cccs2)c2c(sc(-c3ccc(Cl)cc3)c2-c2ccc(Cl)cc2)N1` (stereo unspecified) was tested, and the IC50 (A549 [1]) was 20.2 µM and the IC50 (PC-3) was over 50 µM.

In the case of `Nc1sc(-c2ccc(Br)cc2)c(-c2ccc(Cl)cc2)c1C(=O)N1CCCC1`, the IC50 (A549 [1]) is reported as 7.46 µM, the IC50 (PC-3) is reported as 37.5 µM and the Ki [2] is reported as 0.75 µM. The “Ratio IC50” value (A549 [3]) was over 5.
